Reference: ChEMBL document CHEMBL1148668, “The identification of pyrimidine-diazabicyclo[3.3.0]octane derivatives as 5-HT2C receptor agonists” (Bioorg Med Chem Lett, 2006)
Activity calls are given as the source filed them. The rule behind the calls is not given here.

Experiments:
[1] = target: T1, 5-hydroxytryptamine receptor 2C (Homo sapiens, UniProt P28335); test: Induction of 5HT2C receptor mediated increase in intracellular calcium concentration in HEK293 cells; type: functional, cell-based
T1 sequence (P28335 whole entry): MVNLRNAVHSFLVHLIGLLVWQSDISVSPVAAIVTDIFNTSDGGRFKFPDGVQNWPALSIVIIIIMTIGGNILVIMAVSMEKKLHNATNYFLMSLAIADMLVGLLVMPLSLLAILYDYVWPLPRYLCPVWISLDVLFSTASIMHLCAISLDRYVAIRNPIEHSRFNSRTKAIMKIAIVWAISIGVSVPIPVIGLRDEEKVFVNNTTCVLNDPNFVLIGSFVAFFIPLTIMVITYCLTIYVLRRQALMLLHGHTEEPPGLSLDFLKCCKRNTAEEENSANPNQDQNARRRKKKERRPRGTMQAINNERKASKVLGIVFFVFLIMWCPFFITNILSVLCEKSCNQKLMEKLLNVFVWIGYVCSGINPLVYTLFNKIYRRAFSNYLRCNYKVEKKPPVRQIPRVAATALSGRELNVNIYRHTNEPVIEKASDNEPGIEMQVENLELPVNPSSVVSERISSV
How it was run: (§1)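 Recombinant cell lines stably expressed the respective 5-HT2 receptor subtype. Agonist-induced rises in intracellular calcium were read with a fluorescence-based assay.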

[2] = target: 5-hydroxytryptamine receptor 2A (Homo sapiens, UniProt P28223); test: Induction of 5HT2A receptor mediated increase in intracellular calcium concentration in CHO cells; type: functional, cell-based; how it was run: as §1
[3] = target: 5-hydroxytryptamine receptor 2B (Homo sapiens, UniProt P41595); test: Induction of 5HT2B receptor mediated increase in intracellular calcium concentration in CHO cells; type: functional, cell-based; how it was run: as §1
Rattus norvegicus [4] = test: Reduction in food consumption in Sprague-Dawley rat at 20 mg/kg, ip after 24 hrs; type: functional, organism-based; set-up: dose 20 mg/kg
How it was run: (§2)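 Male Sprague–Dawley rats, n = 10/group, were given vehicle, fenfluramine (positive control) or test compound intraperitoneally about 30 min before onset of the 12 h dark cycle. This was a 24 h acute feeding study, with food consumption recorded at 4 and 24 h.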

[5] = Clearance in rat at 1.2 mg/kg, iv; type: ADME, organism-based; set-up: dose 1.2 mg/kg, route intravenous; conditions: in vivo
[6] = Oral bioavailability in rat at 10.6 mg/kg, po; type: ADME, organism-based; conditions: in vivo
Rattus norvegicus [7] = test: Reduction in food consumption in Sprague-Dawley rat at 20 mg/kg, ip after 4 hrs; type: functional, organism-based; set-up: dose 20 mg/kg; how it was run: as §2
Rattus norvegicus [8] = test: Reduction in food consumption in ip dosed Sprague-Dawley rat; type: functional, organism-based; how it was run: as §2
[9] = Brain to plasma AUC ratio in rat at 1.2 mg/kg, iv; type: ADME, organism-based; set-up: dose 1.2 mg/kg, route intravenous; conditions: brain and plasma, read-out: Ratio AUC
How it was run: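 Brain exposure was taken from cortex tissue. The ratio is AUC in cortex divided by AUC in plasma, after a single intravenous dose in rat.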

[10] = Half life in rat at 1.2 mg/kg, iv; type: ADME, organism-based; set-up: dose 1.2 mg/kg, route intravenous; conditions: in vivo

5-hydroxytryptamine receptor 2B, sequence (P41595 whole entry): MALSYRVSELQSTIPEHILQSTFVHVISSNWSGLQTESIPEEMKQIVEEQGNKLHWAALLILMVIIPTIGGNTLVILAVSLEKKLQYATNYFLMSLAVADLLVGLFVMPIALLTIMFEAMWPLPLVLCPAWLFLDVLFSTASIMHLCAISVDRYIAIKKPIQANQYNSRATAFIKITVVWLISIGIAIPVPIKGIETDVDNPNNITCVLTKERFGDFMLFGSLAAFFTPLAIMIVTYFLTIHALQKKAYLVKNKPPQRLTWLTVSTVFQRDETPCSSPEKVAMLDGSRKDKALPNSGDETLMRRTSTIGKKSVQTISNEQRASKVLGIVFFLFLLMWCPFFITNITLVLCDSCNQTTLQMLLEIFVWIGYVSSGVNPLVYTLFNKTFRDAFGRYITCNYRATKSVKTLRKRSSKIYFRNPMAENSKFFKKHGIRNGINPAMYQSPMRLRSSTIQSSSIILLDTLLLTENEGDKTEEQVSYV
5-hydroxytryptamine receptor 2A, sequence (P28223 whole entry): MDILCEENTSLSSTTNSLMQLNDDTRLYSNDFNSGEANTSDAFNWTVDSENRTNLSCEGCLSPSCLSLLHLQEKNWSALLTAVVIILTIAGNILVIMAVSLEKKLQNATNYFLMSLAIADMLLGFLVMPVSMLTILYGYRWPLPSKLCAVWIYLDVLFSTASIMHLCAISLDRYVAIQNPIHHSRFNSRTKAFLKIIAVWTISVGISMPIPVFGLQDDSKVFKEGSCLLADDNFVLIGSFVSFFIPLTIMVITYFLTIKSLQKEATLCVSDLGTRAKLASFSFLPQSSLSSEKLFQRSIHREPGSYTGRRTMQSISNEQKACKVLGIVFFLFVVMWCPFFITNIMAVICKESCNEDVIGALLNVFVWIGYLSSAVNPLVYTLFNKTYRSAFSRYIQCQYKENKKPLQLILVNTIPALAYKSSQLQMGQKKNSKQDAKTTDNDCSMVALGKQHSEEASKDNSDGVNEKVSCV

SMILES | EC50 [1] [nM] | EC50 [2] [nM] | EC50 [3] [nM] | further results
FC(F)(F)c1cccc([C@H]2CC[C@H]3CNC[C@H]32)c1 | 420 | 1080 | 187 | 
Clc1ccc(Cl)c(-c2ccnc(N3CC[C@H]4CNC[C@H]43)n2)c1 | > 1000 |  |  | 
Fc1ccc(F)c(-c2ccnc(N3CC[C@H]4CNC[C@H]43)n2)c1 | > 1000 |  |  | 
Clc1cccc(N2CC[C@H]3CNC[C@H]32)c1 | 503 | 416 | 59 | 
C[C@H]1C[C@H]2CNC[C@H]2N1c1nccc(C(F)(F)F)n1 | 22 | 40 | 151 | 
C[C@@H]1C[C@H]2CNC[C@H]2N1c1nccc(C(F)(F)F)n1 | 57 | 25 | 48 | 
FC(F)(F)c1ccnc(N2CC[C@@H]3CNC[C@@H]32)n1 | 519 |  |  | 
Clc1ccc(Cl)c(-c2ccnc(N3C[C@@H]4CCN[C@@H]4C3)n2)c1 | > 20000 |  |  | 
Fc1ccc(F)c(-c2ccnc(N3C[C@@H]4CCN[C@@H]4C3)n2)c1 | > 20000 |  |  | 
Fc1cccc(N2CC[C@H]3CNC[C@H]32)c1 | 319 | 1120 | 108 | 
FC(F)(F)c1ccnc(N2CCC3CNCC32)n1 (racemic) | 180 | 220 | 320 | 
FC(F)(F)c1ccnc(N2C[C@@H]3CCN[C@@H]3C2)n1 | > 20000 |  |  | 
FC(F)(F)c1ccnc(N2CC[C@H]3CNC[C@H]32)n1 | 23 | 116 | 62 | Activity (Rattus norvegicus [4]): Active; clearance [5]: 6.71 mL/min/kg; bioavailability [6]: 6%; Activity (Rattus norvegicus [7]): Active; Activity (Rattus norvegicus [8]): Dose-dependent effect; Kp [9]: 14.5; half-life [10]: 1.1 h
FC(F)(F)c1cccc(N2CC[C@H]3CNC[C@H]32)c1 | 103 | 168 | 65 | 
